Assay results from article PMC6718129 (Drug Design, Development and Therapy, 2019).

How the values were obtained:
A-549 cell line = experiment: Cell cycle distribution by total DNA content; format: cell-based, human; conditions: A-549, 24 and 48 hrs
Method in brief: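 A-549 cells treated 24 or 48 hr over a range from below 100 µM down to 50 nM, alongside a reference drug. Total DNA content per cell was quantified to assign cell cycle phase, together with immunofluorescent imaging of nuclear phosphorylated Rb. Automated image analysis quantified changes, and IC50 values were taken from dose–response curves.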

[1] = test system: phosphorylated Rb protein in A-549 cell line; experiment: Rb phosphorylation by quantitative immunofluorescence; format: cell-based, human; conditions: A-549, dose-response
Method in brief: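 A-549 cells were treated with vehicle or test compound (less than 100 µM down to 50 nM) for 24 or 48 hr. Nuclear phospho-Rb was measured by immunofluorescence, and total DNA content per cell gave the cell-cycle phase. Automated image analysis quantified P-Rb changes as dose–response curves, from which IC50 values were taken.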

CCN(CC)CCNC(=O)c1c(C)[nH]c(/C=C2\C(=O)Nc3ccc(F)cc32)c1C [Sunitinib]
Cell cycle influences (A-549 cell line): increase in the percentage of cells in the S or G2/M phases of the cell cycle, with a concomitant reduction in the G1 phase
levels of phosphorylated Rb protein (immunofluorescence) [1]: substantially reduced the extent of phosphorylated Rb protein in a dose-dependent fashion
